Experimental data from ChEMBL document CHEMBL3352402, “Pharmacological evaluation and docking studies of α,β-unsaturated carbonyl based synthetic compounds as inhibitors of secretory phospholipase A₂, cyclooxygenases, lipoxygenase and proinflammatory cytokines” (Bioorg Med Chem, 2014).
Activity calls are given as the source filed them. No cut-off for these calls is given here.

Key:
[1] = Inhibition of sPLA2-V (unknown origin) using substrate 1,2-bis(heptanoylthio)-glycerophosphocholine by Ellman's method based photometric assay; parameters: species or system Homo sapiens
[2] = target: T1, Prostaglandin G/H synthase 2 (Homo sapiens, UniProt P35354); test: Inhibition of human recombinant COX2 using arachidonic acid substrate assessed as PGE2 production ELISA method after 2 mins
T1 sequence (P35354 whole entry): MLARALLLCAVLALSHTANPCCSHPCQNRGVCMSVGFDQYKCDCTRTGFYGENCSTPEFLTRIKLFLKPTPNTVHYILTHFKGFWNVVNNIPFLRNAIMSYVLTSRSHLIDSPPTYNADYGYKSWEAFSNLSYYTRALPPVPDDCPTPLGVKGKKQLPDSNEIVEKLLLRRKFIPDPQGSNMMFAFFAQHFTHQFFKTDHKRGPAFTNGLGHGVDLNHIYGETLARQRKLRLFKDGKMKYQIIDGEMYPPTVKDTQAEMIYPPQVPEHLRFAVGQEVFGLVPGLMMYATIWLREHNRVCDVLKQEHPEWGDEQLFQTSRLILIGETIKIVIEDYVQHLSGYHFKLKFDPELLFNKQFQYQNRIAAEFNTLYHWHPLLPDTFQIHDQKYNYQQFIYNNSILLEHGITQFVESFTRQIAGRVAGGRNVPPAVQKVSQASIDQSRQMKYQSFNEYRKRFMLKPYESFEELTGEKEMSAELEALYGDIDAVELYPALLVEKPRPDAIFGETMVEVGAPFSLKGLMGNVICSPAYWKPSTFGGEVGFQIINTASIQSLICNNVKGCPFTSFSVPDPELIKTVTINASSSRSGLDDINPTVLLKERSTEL

[3] = tested on: RAW264.7; test: Immunostimulatory activity in mouse RAW264.7 cells assessed as stimulation of TNFalpha expression at 10 uM per-treated with compound for 2 hrs before LPS challenge for 22 hrs by ELISA method; type: functional, cell-based
Outline: (§1)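 RAW 264.7 macrophages grown in DMEM with 10% heat-inactivated FBS and 1% Pen Strep, 37°C, 5% CO2. Pretreated 2 h with compound (10 µM) or vehicle, then LPS (0.5 µg/ml, in PBS) 22 h. Medium was centrifuged and cytokine measured by mouse ELISA. Levels were normalized to total protein of the cell pellet and expressed as percent of LPS control. Triplicates, mean ± SEM.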

[4] = tested on: RAW264.7; test: Immunostimulatory activity in mouse RAW264.7 cells assessed as stimulation of IL6 release at 10 uM per-treated with compound for 2 hrs before LPS challenge for 22 hrs by ELISA method; type: functional, cell-based; outline: as §1
[5] = target: Lipoxygenase (Glycine max, UniProt Q39829); test: (§2) Inhibition of soybean lipoxygenase after 5 mins by colorimetric assay
Outline: (§3)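 Purified soybean lipoxygenase resuspended in 0.1 M Tris-HCl, pH 7. Enzyme plus test sample was started with substrate (dissolved in KOH, diluted to 1 mM) at room temperature for 5 min. Chromogen was added for 5 min to stop the reaction, then absorbance read at 490 nm. Activity is relative to enzyme plus substrate alone.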

[6] = target: Lipoxygenase (Glycine max) (UniProt Q39829); test: Inhibition of soybean lipoxygenase at 40 ug/mL after 5 mins by colorimetric assay
[7] = tested on: RAW264.7; test: Inhibition of TNFalpha expression in mouse RAW264.7 cells at 10 uM per-treated with compound for 2 hrs before LPS challenge for 22 hrs by ELISA method; type: functional
[8] = tested on: RAW264.7; test: Inhibition of IL6 release in mouse RAW264.7 cells at 10 uM per-treated with compound for 2 hrs before LPS challenge for 22 hrs by ELISA method; type: functional; outline: as §1
[9] = target: T2, Prostaglandin G/H synthase 1 (Ovis aries, UniProt P05979); test: Inhibition of ovine COX1 using arachidonic acid substrate assessed as PGE2 production ELISA method after 2 mins
T2 sequence (P05979 whole entry): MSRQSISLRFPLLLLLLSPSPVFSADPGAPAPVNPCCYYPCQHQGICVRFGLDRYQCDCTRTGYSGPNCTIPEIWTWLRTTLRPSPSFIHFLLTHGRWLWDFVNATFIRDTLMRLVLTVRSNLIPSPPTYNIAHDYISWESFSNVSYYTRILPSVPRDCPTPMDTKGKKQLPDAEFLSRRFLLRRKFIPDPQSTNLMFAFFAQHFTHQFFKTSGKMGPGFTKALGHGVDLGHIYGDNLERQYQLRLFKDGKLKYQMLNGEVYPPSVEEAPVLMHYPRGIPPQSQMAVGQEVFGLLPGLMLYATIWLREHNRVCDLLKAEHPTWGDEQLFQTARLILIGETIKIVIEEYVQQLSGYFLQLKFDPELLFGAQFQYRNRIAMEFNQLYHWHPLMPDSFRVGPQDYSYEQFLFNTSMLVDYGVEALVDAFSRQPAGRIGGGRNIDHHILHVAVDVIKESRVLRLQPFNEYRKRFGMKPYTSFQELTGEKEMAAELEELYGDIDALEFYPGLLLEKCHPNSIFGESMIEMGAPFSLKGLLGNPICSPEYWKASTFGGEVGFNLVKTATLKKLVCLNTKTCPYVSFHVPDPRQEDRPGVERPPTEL

[10] = target: Lipoxygenase (Glycine max) (UniProt Q39829); test: as §2; outline: as §3

Compound	IC50 [1] [µM]	IC50 [2] [µM]	Activity [3]	Activity [4]	IC50 [5] [µM]	inhibition [6] [%]	inhibition at 10 µM [7] [%]	inhibition at 10 µM [8] [%]	IC50 [9] [µM]	inhibition [10]
CCOC(OCC)c1ccc(/C=C2\CCc3ccccc3C2=O)cc1	58.2	> 100	Active							
O=C1/C(=C/c2ccc(N3CCCC3)cc2)Cc2ccccc21	67.3	54.6	Active	Active						
CCOC(OCC)c1ccc(/C=C2\CN(C)C/C(=C\c3ccc(C(OCC)OCC)cc3)C2=O)cc1	4.21	38.2			65.6	67.6	73	76		
CN(C)c1ccc(/C=C2\CC/C(=C\c3ccc(N(C)C)cc3[N+](=O)[O-])C2=O)c([N+](=O)[O-])c1	38.4	> 100								
O=C1/C(=C/c2ccc(N3CCCC3)cc2)CCC/C1=C\c1ccc(N2CCCC2)cc1	28.3	54.3							33.5	
O=C1/C(=C/c2ccc(N3CCCC3)cc2)CCc2ccccc21	54.2	> 100							33.5	
O=C(/C=C/c1ccc(N2CCCC2)cc1)C1CCc2ccccc2C1=O (stereo not drawn)	44.1	61.2		Active						
CN(C)c1ccc(/C=C/C(=O)/C=C/c2ccc(N(C)C)cc2[N+](=O)[O-])c([N+](=O)[O-])c1	18.2	15			103			76	3.96	
CCOC(OCC)c1ccc(/C=C2\Cc3ccccc3C2=O)cc1	37.3	19.3							2.22	
COc1cc(/C=C/C(=O)CC(=O)/C=C/c2ccc(O)c(OC)c2)ccc1O [CURCUMIN]	10.1				59.5	68.3			29.7	Dose-dependent effect
CN1C/C(=C\c2ccc(N(C)C)cc2[N+](=O)[O-])C(=O)/C(=C/c2ccc(N(C)C)cc2[N+](=O)[O-])C1	2.19	9.12			38.3		91	91	1.22	
C[C@@H]1C[C@H]2[C@@H]3CCC4=CC(=O)C=C[C@]4(C)[C@@]3(F)[C@@H](O)C[C@]2(C)[C@@]1(O)C(=O)CO [DEXAMETHASONE]	0.61									
CCOC(OCC)c1ccc(/C=C/C(=O)C2CCc3ccccc3C2=O)cc1 (stereo not drawn)	27.7	13.3			52.2	69.5			1.12	69.5%
CN(C)c1ccc(/C=C2\COC/C(=C\c3ccc(N(C)C)cc3[N+](=O)[O-])C2=O)c([N+](=O)[O-])c1	7.79	18.6			44.7		73	76	0.72	
O=C1/C(=C/c2ccc(N3CCCC3)cc2)CC/C1=C\c1ccc(N2CCCC2)cc1	55.7	46.2	Active						37.8	
CN(C)c1ccc(/C=C2\CNC/C(=C\c3ccc(N(C)C)cc3[N+](=O)[O-])C2=O)c([N+](=O)[O-])c1	4.19	7.88			39.5		73	76	0.67	
O=C1/C(=C/c2ccc(N3CCCC3)cc2)CNC/C1=C\c1ccc(N2CCCC2)cc1	12.1	> 100								
